16 compounds from ChEMBL document CHEMBL1681688, “Design and evaluation of a 2-(2,3,6-trifluorophenyl)acetamide derivative as an agonist of the GPR119 receptor” (Bioorg Med Chem Lett, 2011) can be followed below.

The structures appear in SMILES notation.

The target of data set [1] is T1, Glucose-dependent insulinotropic receptor (Homo sapiens, UniProt Q8TDV5).
T1 sequence (Q8TDV5 whole entry): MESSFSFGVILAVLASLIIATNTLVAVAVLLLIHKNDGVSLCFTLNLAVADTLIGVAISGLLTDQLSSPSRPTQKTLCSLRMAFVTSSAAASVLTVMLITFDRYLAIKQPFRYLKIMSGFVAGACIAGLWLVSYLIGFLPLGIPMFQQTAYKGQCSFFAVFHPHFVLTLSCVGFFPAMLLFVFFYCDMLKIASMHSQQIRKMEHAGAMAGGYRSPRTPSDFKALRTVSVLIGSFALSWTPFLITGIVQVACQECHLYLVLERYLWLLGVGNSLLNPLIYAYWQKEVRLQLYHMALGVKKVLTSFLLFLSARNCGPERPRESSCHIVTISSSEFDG
The data set is described as follows: Agonist activity against human GPR119 receptor expressed in HEK293 cells assessed as beta-lactamase production by cAMP response element assay. The data set is classed as functional, cell-based.

A short description of data set [2]: Intrinsic clearance in human liver microsomes. The data set is classed as ADME, Microsome. In general terms: Microsomes from liver hold many membrane-bound enzymes, among them those of drug oxidation.
Data set [3] deals with T2, Glucose-dependent insulinotropic receptor (Homo sapiens) (UniProt Q8TDV5).
T2 sequence (whole entry): T1 sequence (Q8TDV5 whole entry)
Briefly: Intrinsic activity against human GPR119 receptor expressed in HEK293 cells assessed as beta-lactamase production by cAMP response element assay. The data set is classed as functional, cell-based. In a few lines:
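Human recombinant cell-based cAMP functional assay, read as intrinsic activity. The number of runs varies by compound, with SD reported where n >2.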

A short description of data set [4]: Lipophilicity, log D of the compound. It counts as physicochemical. To be noted: octanol/water.

As a reminder, the EC50 is the concentration at which the effect is half-maximal. For orientation: CLint scaled means the capacity of the preparation to metabolise the compound, expressed as a volume cleared per time. A lower CLint scaled goes with greater metabolic stability. On to `CC(CNC(=O)Cc1cccc(F)c1)C1CCN(C(=O)OC(C)(C)C)CC1` (stereo not drawn), for which the 50% effective concentration (EC50) in data set [1] amounted to 340 nM. This compound also had a CLint scaled in data set [2] of more than 300 mL/min/kg. Besides, the Intrinsic activity in data set [3] was 102%.
As usually defined, the logD is lipophilicity at a set pH, counting ionised and neutral species. A lower logD goes with lower lipophilicity. For the compound `CC1(OC(=O)N2CCC(CCNC(=O)Cc3c(F)ccc(F)c3F)CC2)CC1`, in data set [1], the half-maximal effective concentration (EC50) is 868 nM. Moreover, in data set [3], the Intrinsic activity is 111%. Moreover, in data set [4], the logD was 3.5.
Take `CC1(OC(=O)N2CCC([C@H](F)CNC(=O)Cc3c(F)ccc(F)c3F)CC2)CC1`: the EC50 in data set [1] is 80 nM. In data set [2], the CLint scaled was 42.4 mL/min/kg. Also, the Intrinsic activity in data set [3] amounted to 107%. For the same compound, the logD in data set [4] worked out at 3.4.
As for `CC(CNC(=O)Cc1ccccc1)C1CCN(C(=O)OC(C)(C)C)CC1` (stereo not drawn), the half-maximal effective concentration (EC50) in data set [1] was determined as 5980 nM. The CLint scaled in data set [2] is 247 mL/min/kg. In addition, the Intrinsic activity in data set [3] was 100%.
The like results for `CC(CNC(=O)Cc1cccc(F)c1F)C1CCN(C(=O)OC(C)(C)C)CC1` (stereo not drawn) were, in that order, 75 nM, more than 300 mL/min/kg and 107%.
The corresponding values for `CC(CNC(=O)Cc1c(F)ccc(F)c1F)C1CCN(C(=O)OC(C)(C)C)CC1` (stereo not drawn) are 13 nM, 230 mL/min/kg and 87%.
As for `CC(CNC(=O)Cc1c(F)cccc1F)C1CCN(C(=O)OC(C)(C)C)CC1` (stereo not drawn), in data set [1], the EC50 worked out at 120 nM. In addition, in data set [3], the Intrinsic activity was 101%. Further, the logD in data set [4] worked out at 3.9.
The like results for `CC(C)OC(=O)N1CCC(CCNC(=O)Cc2c(F)ccc(F)c2F)CC1` were, in that order, 409 nM, 68% and 3.4.
As for `CC1(OC(=O)N2CCC([C@@H](F)CNC(=O)Cc3c(F)ccc(F)c3F)CC2)CC1`, the concentration for a half-maximal effect (EC50) in data set [1] worked out at 1380 nM. Also, the CLint scaled in data set [2] turned out to be 63.8 mL/min/kg. In addition, the Intrinsic activity in data set [3] amounted to 100%. In data set [4], the logD turned out to be 3.4.
Regarding `C[C@@H](CNC(=O)Cc1c(F)ccc(F)c1F)C1CCN(C(=O)OC2(C)CC2)CC1`, the EC50 in data set [1] was 236 nM. Also, the intrinsic metabolic clearance (CLint scaled) in data set [2] is 187 mL/min/kg. For the same compound, in data set [3], the Intrinsic activity was found to be 97%. Besides, in data set [4], the log distribution coefficient (logD) worked out at 3.9.
As to `CC(CNC(=O)Cc1cc(F)ccc1F)C1CCN(C(=O)OC(C)(C)C)CC1` (stereo not drawn), the EC50 in data set [1] was 78 nM. Besides, the intrinsic clearance (CLint scaled) in data set [2] was more than 300 mL/min/kg. Moreover, the Intrinsic activity in data set [3] was found to be 104%.
Turning to `CC(CNC(=O)Cc1ccc(-n2cnnn2)cc1)C1CCN(C(=O)OC(C)(C)C)CC1` (stereo not drawn), in data set [1], the EC50 came out at 267 nM. Also, the CLint scaled in data set [2] was more than 270 mL/min/kg. Further, the Intrinsic activity in data set [3] was determined as 72%.
`C[C@H](CNC(=O)Cc1c(F)ccc(F)c1F)C1CCN(C(=O)OC2(C)CC2)CC1`: the EC50 in data set [1] stood at 44 nM. Further, in data set [2], the CLint scaled was more than 300 mL/min/kg. Further, the Intrinsic activity in data set [3] was 124%. This compound also gave a logD in data set [4] of 3.9.
The like results for `CC(C)OC(=O)N1CCC(C(C)CNC(=O)Cc2c(F)ccc(F)c2F)CC1` (stereo not drawn) were, in that order, 32 nM, 205 mL/min/kg, 88% and 4.
As to `CC(CNC(=O)Cc1ccccc1F)C1CCN(C(=O)OC(C)(C)C)CC1` (stereo not drawn), in data set [1], the 50% effective concentration (EC50) was determined as 808 nM. Besides, the CLint scaled in data set [2] was more than 300 mL/min/kg. Moreover, the Intrinsic activity in data set [3] is 97%.
The corresponding values for `CC(CNC(=O)Cc1ccc(S(C)(=O)=O)cc1)C1CCN(C(=O)OC(C)(C)C)CC1` (stereo not drawn) are 884 nM, 136 mL/min/kg and 47%.
